Activity calls are given as the source filed them. The rule behind the calls is not given here.
Columns and labels:
Trypsin = Trypsin (Homo sapiens, UniProt P07477+P07478+P35030); assay: Inhibition of human trypsin by chromogenic assay; format: protein assay
[1] = Inhibition of human lung beta tryptase by chromogenic assay
Homo sapiens [2] = species on record: Homo sapiens; assay: Ratio of IC50 for human trypsin to IC50 for human tryptase
Method in brief: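 Human lung β-tryptase: 1 nM, H-D-HHT-Ala-Arg-pNA 500 µM, Tris/Hepes/NaCl/PEG buffer, pH 7.4. Human pancreatic trypsin: 1.8 nM, N-α-Z-D-Arg-Gly-Arg-pNA 60 µM, 200 mM NaCl, 50 mM Hepes, 0.5% octyl glucoside, pH 7.4.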

Homo sapiens [3] = species on record: Homo sapiens; assay: Inhibition of human recombinant beta tryptase at 50 uM by chromogenic assay; settings: in the assay text read “human lung beta tryptase” for “human recombinant beta tryptase”
Method in brief: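 A405 followed for 15 min at 22 °C after enzyme addition. Percent inhibition at 50 µM compared initial velocities with and without inhibitor.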

Plasma = assay: Drug level in sheep plasma; format: ADME, cell-free, Ovis aries
Cavia porcellus [4] = assay: Antiinflammatory activity in ovalbumin-sensitized guinea pig asthma model assessed as reduction in total WBC cell count at 20 mg/kg, po BID for 3 days relative to control; format: functional; set-up: scale not given: the % may be the effect or the level left
Method in brief: (§1)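 Ovalbumin-sensitized guinea pigs received the benzoate salt orally at 20 mg/kg twice daily for 3 days, then once on Day 4 at 2 h before ovalbumin challenge.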

Cavia porcellus [5] = assay: Antiinflammatory activity in ovalbumin-sensitized guinea pig asthma model assessed as reduction in total lung resistance at 20 mg/kg, po BID for 3 days relative to control; format: functional; set-up: scale not given: the % may be the effect or the level left; method in brief: as §1
Cavia porcellus [6] = assay: Antiinflammatory activity in ovalbumin-sensitized guinea pig asthma model assessed as increase in dynamic lung compliance at 20 mg/kg, po BID for 3 days relative to control; format: functional; method in brief: as §1
[7] = biological target: Plasma kallikrein (Homo sapiens) (UniProt P03952); assay: Inhibition of kallikrein at 10 uM
[8] = biological target: Tissue-type plasminogen activator (Homo sapiens) (UniProt P00750); assay: Inhibition of tPA at 10 uM
[9] = Inhibition of chymotrypsin at 10 uM
[10] = biological target: Cathepsin G (Homo sapiens) (UniProt P08311); assay: Inhibition of cathepsin G at 50 uM
[11] = biological target: Urokinase-type plasminogen activator (Homo sapiens) (UniProt P00749); assay: Inhibition of uPA at 10 uM
[12] = biological target: Coagulation factor X (Homo sapiens) (UniProt P00742); assay: Inhibition of factor 10a at 50 uM
[13] = biological target: Prothrombin (Homo sapiens) (UniProt P00734); assay: Inhibition of thrombin at 10 uM
Ovis aries [14] = assay: Antiinflammatory activity in Ascaris suum-sensitized sheep asthma model assessed as blockade of late-phase airway response at 30 mg/kg, po BID after 8 hrs; format: functional, organism-based; set-up: dose 30 mg/kg
Method in brief: (§2)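 Conscious, antigen-sensitized allergic sheep were dosed by oral gavage with the benzoate salt at 30 mg/kg twice on Day 1, and on Day 2 at 2 h before antigen challenge. Airway resistance (SR_L) was monitored for 8 h after challenge: early phase 0–4 h, late phase 4–8 h. Airway hyper-reactivity to carbachol (PC₄₀₀) was measured at 24 h.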

Chymase (Homo sapiens) = Chymase (Homo sapiens) (UniProt P23946); assay: Inhibition of chymase at 50 uM
[15] = Inhibition of streptokinase at 10 uM
[16] = biological target: Plasminogen (Homo sapiens) (UniProt P00747); assay: Inhibition of plasmin at 10 uM
Ovis aries [17] = assay: Antiinflammatory activity in Ascaris suum-sensitized sheep asthma model assessed as increase in airway hyperactivity at 30 mg/kg, po BID after 24 hrs relative to carbachol; format: functional, organism-based; set-up: dose 30 mg/kg; method in brief: as §2
Ovis aries [18] = assay: Antiinflammatory activity in Ascaris suum-sensitized sheep asthma model assessed as blockade of early-phase airway response at 30 mg/kg, po BID after 8 hrs; format: functional, organism-based; set-up: dose 30 mg/kg; method in brief: as §2
[19] = biological target: Neutrophil elastase (Homo sapiens) (UniProt P08246); assay: Inhibition of human leukocyte elastase at 10 uM
[20] = biological target: Coagulation factor VII (Homo sapiens) (UniProt P08709); assay: Inhibition of factor 7a at 10 uM
[21] = Metabolic stability in human liver microsomes assessed as half life; format: ADME, Microsome
Cytochrome P450 2C19 = Cytochrome P450 2C19 (Homo sapiens, UniProt P33261); assay: Inhibition of human CYP2C19; format: ADME
Method in brief: (§3)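 IC50 for cytochrome P450 isozyme inhibition was measured in isolated human liver microsomes.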

[22] = Metabolic stability in human liver microsomes after 60 mins; format: ADME, Microsome; settings: read-out: Stability
Rattus norvegicus = assay: Volume of distribution in orally dosed rat; format: ADME, organism-based; settings: in vivo, po
[23] = Half life in orally dosed dog; format: ADME, organism-based, Canis lupus familiaris; settings: in vivo, po
[24] = biological target: Amine oxidase [flavin-containing] A (Homo sapiens, UniProt P21397); assay: Inhibition of monoamine oxidase A
Cytochrome P450 2D6 = Cytochrome P450 2D6 (Homo sapiens, UniProt P10635); assay: Inhibition of human CYP2D6; format: ADME; method in brief: as §3
[25] = Oral bioavailability in dog; format: ADME, organism-based, Canis lupus familiaris; settings: in vivo
Canis familiaris = assay: Volume of distribution in orally dosed dog; format: ADME, organism-based, Canis lupus familiaris; settings: in vivo, po
Cytochrome P450 2C9 = Cytochrome P450 2C9 (Homo sapiens, UniProt P11712); assay: Inhibition of human CYP2C9; format: ADME; method in brief: as §3
[26] = Half life in orally dosed rat; format: ADME, organism-based; settings: in vivo, po
Cytochrome P450 1A2 = Cytochrome P450 1A2 (Homo sapiens, UniProt P05177); assay: Inhibition of human CYP1A2; format: ADME; method in brief: as §3
[27] = Oral bioavailability in rat; format: ADME, organism-based; settings: in vivo
[28] = Cmax in orally dosed dog; format: ADME, organism-based, Canis lupus familiaris; set-up: route oral; settings: in vivo, po
monoamine oxidase B = assay: Stability in presence of monoamine oxidase B after 30 mins; format: ADME; settings: read-out: Stability
Method in brief: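 The compound was tested as an MAO-B substrate, with parent remaining measured at 30 min. Benzylamine was run as a reference substrate.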

[29] = biological target: Amine oxidase [flavin-containing] B (Homo sapiens, UniProt P27338); assay: Inhibition of monoamine oxidase B
[30] = Cmax in orally dosed rat; format: ADME, organism-based; set-up: route oral; settings: in vivo, po
Cytochrome P450 3A4 = Cytochrome P450 3A4 (Homo sapiens, UniProt P08684); assay: Inhibition of human CYP3A4; format: ADME; method in brief: as §3
Chain of Cytochrome P450 3A4 (P08684 whole entry): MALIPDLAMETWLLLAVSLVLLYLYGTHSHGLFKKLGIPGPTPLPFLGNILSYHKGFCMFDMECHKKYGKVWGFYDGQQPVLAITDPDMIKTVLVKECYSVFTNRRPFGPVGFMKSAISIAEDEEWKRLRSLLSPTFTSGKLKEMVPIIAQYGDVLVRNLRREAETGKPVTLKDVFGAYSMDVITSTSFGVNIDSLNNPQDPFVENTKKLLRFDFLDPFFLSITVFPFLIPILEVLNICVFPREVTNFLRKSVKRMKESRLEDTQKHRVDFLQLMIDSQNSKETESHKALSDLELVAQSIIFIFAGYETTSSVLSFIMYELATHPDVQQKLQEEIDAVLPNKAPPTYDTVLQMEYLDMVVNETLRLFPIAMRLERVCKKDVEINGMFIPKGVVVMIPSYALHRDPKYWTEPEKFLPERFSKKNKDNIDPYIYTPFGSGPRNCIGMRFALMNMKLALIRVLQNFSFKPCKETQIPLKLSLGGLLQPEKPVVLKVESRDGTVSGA

Chain of Tissue-type plasminogen activator (Homo sapiens) (P00750 36-562 limits assumed): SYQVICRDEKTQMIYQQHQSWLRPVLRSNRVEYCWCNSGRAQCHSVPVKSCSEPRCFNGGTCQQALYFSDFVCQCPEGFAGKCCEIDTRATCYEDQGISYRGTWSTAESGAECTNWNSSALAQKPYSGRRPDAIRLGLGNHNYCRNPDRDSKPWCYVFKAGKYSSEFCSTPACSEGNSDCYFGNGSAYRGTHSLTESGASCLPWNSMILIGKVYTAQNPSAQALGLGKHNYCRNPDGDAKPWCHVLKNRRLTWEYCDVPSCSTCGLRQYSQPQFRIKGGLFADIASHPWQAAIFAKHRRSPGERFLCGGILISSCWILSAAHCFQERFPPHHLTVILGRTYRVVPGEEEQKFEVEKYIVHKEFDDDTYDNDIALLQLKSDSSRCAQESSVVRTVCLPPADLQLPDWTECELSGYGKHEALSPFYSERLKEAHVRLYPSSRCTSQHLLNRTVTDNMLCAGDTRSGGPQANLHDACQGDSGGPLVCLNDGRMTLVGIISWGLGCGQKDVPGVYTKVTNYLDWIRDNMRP
Chain of Coagulation factor X (Homo sapiens) (P00742 41-179 limits assumed): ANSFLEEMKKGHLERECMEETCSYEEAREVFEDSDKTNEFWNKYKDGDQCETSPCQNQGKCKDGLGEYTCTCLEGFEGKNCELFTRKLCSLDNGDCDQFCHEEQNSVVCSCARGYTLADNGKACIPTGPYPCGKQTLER
Chain of Coagulation factor X (Homo sapiens) (P00742 235-488 limits assumed): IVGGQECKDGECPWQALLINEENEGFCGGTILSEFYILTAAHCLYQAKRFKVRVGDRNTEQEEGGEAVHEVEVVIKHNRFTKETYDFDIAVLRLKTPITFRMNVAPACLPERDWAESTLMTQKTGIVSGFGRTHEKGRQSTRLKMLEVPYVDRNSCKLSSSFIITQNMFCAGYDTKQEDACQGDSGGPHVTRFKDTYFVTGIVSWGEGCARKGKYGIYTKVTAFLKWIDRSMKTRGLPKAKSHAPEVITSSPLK
Chain of Cathepsin G (Homo sapiens) (P08311 whole entry): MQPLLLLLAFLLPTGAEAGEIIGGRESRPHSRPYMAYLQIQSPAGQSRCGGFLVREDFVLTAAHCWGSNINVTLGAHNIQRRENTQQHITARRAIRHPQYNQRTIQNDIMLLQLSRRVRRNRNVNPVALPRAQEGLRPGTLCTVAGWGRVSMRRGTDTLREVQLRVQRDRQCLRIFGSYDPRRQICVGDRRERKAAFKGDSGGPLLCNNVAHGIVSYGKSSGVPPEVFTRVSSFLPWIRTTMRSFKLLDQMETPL
Chain of Cytochrome P450 2C19 (P33261 whole entry): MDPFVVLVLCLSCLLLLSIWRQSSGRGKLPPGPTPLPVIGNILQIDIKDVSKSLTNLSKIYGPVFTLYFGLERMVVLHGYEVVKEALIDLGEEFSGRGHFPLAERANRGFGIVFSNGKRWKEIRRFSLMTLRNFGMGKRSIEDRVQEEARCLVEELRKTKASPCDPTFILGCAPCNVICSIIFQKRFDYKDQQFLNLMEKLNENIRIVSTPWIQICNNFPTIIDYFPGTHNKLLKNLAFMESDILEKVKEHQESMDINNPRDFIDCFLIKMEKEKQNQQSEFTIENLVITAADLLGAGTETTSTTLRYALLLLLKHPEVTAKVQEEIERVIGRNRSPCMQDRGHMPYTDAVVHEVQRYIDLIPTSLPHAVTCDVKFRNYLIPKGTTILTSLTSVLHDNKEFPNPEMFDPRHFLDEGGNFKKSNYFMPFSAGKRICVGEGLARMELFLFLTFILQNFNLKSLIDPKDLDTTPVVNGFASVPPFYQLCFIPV
Chain of Chymase (Homo sapiens) (P23946 whole entry): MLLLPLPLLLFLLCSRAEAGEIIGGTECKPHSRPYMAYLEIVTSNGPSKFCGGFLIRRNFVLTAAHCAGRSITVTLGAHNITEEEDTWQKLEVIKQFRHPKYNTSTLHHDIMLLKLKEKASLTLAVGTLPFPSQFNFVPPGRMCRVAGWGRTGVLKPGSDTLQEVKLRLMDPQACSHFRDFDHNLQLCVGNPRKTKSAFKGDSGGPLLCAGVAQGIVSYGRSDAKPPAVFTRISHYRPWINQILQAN
Chain of Cytochrome P450 2D6 (P10635 whole entry): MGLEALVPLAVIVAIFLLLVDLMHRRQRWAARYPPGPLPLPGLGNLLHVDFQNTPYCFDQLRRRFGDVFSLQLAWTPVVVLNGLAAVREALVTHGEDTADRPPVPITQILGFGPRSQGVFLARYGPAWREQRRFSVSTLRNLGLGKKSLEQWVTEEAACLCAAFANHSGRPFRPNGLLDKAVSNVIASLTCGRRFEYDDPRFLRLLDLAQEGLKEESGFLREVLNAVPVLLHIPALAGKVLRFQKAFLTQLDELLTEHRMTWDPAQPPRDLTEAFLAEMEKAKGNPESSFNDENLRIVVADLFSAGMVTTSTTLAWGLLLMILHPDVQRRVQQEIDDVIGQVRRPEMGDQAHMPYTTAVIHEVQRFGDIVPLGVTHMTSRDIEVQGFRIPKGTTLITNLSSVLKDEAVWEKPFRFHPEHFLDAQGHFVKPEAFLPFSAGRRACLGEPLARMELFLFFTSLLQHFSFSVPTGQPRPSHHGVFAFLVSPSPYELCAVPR
Chain of Plasminogen (Homo sapiens) (P00747 97-580 limits assumed): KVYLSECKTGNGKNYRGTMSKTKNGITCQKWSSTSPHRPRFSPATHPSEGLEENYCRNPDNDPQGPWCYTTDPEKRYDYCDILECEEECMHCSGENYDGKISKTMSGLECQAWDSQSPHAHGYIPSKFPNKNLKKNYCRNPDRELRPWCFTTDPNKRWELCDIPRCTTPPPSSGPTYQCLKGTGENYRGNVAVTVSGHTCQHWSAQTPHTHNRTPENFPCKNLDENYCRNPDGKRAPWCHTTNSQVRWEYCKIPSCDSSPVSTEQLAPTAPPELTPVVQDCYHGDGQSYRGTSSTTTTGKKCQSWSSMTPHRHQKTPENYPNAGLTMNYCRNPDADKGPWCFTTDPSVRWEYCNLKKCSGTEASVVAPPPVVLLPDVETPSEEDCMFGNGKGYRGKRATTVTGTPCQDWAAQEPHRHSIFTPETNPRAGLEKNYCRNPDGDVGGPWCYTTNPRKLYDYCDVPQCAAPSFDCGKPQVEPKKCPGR
Chain of Plasminogen (Homo sapiens) (P00747 581-810 limits assumed): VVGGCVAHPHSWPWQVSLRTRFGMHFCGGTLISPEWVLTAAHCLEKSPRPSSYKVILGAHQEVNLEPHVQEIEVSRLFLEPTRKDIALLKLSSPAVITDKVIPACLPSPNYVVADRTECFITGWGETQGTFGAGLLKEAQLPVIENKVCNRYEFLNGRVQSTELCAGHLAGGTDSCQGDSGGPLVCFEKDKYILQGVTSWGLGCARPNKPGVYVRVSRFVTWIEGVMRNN
Chain of Neutrophil elastase (Homo sapiens) (P08246 whole entry): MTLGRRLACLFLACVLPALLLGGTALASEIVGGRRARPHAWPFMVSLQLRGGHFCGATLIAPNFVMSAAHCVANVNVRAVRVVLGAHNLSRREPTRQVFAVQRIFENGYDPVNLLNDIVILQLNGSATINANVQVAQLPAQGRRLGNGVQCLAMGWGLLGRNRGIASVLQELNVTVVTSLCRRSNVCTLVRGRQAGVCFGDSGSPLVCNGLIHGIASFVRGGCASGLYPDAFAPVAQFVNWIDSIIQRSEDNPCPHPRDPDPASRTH
Chain of Amine oxidase [flavin-containing] B (P27338 whole entry): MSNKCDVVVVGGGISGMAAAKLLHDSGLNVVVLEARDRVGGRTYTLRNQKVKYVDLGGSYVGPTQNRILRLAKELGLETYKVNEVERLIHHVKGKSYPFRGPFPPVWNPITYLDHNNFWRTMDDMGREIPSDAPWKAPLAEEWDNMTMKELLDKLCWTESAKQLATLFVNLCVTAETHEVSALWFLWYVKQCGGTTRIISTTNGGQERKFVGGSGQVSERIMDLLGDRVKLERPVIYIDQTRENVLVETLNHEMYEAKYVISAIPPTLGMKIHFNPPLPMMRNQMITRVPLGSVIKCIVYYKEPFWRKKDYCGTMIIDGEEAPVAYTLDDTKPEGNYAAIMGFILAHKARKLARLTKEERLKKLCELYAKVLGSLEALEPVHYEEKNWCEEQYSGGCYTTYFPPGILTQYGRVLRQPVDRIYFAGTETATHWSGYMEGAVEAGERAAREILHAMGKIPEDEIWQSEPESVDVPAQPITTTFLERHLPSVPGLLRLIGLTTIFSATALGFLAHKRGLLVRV
Chain of Cytochrome P450 2C9 (P11712 whole entry): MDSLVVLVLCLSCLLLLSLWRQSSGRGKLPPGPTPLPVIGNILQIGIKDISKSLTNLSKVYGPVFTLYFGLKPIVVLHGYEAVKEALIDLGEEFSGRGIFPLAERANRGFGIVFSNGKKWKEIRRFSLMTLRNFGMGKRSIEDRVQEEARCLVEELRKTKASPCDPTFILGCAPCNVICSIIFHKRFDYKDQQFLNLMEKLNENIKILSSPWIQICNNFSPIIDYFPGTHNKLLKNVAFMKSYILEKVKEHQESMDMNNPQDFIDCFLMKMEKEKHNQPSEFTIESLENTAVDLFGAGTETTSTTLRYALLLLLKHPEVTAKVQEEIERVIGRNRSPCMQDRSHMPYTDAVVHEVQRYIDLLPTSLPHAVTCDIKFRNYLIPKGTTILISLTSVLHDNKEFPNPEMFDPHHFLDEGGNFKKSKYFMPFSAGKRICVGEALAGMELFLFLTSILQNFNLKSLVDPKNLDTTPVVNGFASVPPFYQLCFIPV

| SMILES | IC50 (Trypsin) | IC50 [1] | Ki [1] | other results |
| --- | --- | --- | --- | --- |
| NCc1ccc2c(c1)C1(CCN(C(=O)c3ccc(C#Cc4ccccc4Cl)o3)CC1)CO2 | 38000 nM | 5.2 nM | 3.4 nM |  |
| Cc1ccc(C#Cc2ccc(C(=O)N3CCC4(CC3)COc3ccc(CN)cc34)o2)cc1 | 13000 nM | 8.3 nM |  |  |
| NCc1ccc2c(c1)C1(CCN(C(=O)c3ccc(C#Cc4ccccc4F)o3)CC1)CO2 | 12000 nM | 4.3 nM | 3 nM |  |
| C/N=C(/N)c1ccc2c(c1)C1(CCN(C(=O)c3ccc(C#Cc4ccccc4)o3)CC1)CO2 | > 50000 nM | 780 nM |  |  |
| CC(=O)N1C[C@H](O)C[C@H]1C(=O)NC(CCCNC(=N)N)C(=O)c1nc2ccccc2s1 (some centres not stated) |  | 13 nM | 10 nM |  |
| NCc1ccc2c(c1)C1(CCN(C(=O)c3ccc(C#Cc4ccccc4)o3)CC1)CN2 | > 50000 nM | 23 nM |  |  |
| NCc1ccc2c(c1)C1(CCN(C(=O)c3ccc(-c4ccccc4)o3)CC1)CO2 | 8600 nM | 28 nM |  |  |
| CC(C)(C)c1ccc(C#Cc2ccc(C(=O)N3CCC4(CC3)COc3ccc(CN)cc34)o2)cc1 | 13000 nM | 700 nM |  |  |
| N=C(N)c1ccc2c(c1)C1(CCN(C(=O)c3ccc(C#Cc4ccccc4)o3)CC1)CO2 | 1400 nM | 4.5 nM |  | Ratio IC50 (Homo sapiens [2]): 300 |
| COc1ccccc1C#Cc1ccc(C(=O)N2CCC3(CC2)COc2ccc(CN)cc23)o1 | 5500 nM | 13 nM |  |  |
| NC(=O)c1ccc2c(c1)C1(CCN(C(=O)c3ccc(C#Cc4ccccc4)o3)CC1)CO2 | 39000 nM |  |  | inhibition (Homo sapiens [3]): 29% |
| NCc1ccc2c(c1)C1(CCN(C(=O)c3ccc(C#Cc4ccccc4)o3)CC1)CO2.O=C(O)c1ccccc1 |  |  |  | concentration (Plasma): 400 nM; Activity (Cavia porcellus [4]): 20%; Activity (Cavia porcellus [5]): 90%; Activity (Cavia porcellus [6]): 65% |
| NCc1ccc2c(c1)C1(CCN(C(=O)c3ccc(C#Cc4ccccc4)o3)CC1)CN2S(=O)(=O)c1ccccc1 | 6700 nM | 5.7 nM | 16 nM |  |
| NCc1ccc2c(c1)C1(CC2)CCN(C(=O)c2ccc(C#Cc3ccccc3)o2)CC1 | 7700 nM | 3.1 nM |  |  |
| Cc1ccccc1C#Cc1ccc(C(=O)N2CCC3(CC2)COc2ccc(CN)cc23)o1 | 12000 nM | 1.2 nM | 4 nM |  |
| NCc1ccc2c(c1)C1(CCN(C(=O)c3ccc(C#Cc4ccccc4)o3)CC1)CO2 [listing 1 of 2 here] |  |  |  | inhibition [7]: < 15%; inhibition [8]: < 15%; inhibition [9]: < 15%; inhibition [10]: < 30%; inhibition [11]: < 15%; inhibition [12]: < 30%; inhibition [13]: < 15%; Activity (Ovis aries [14]): Active; inhibition (Chymase (Homo sapiens)): < 30%; inhibition [15]: < 15%; inhibition [16]: < 15%; Activity (Ovis aries [17]): Active; Activity (Ovis aries [18]): inactive; inhibition [19]: < 15%; inhibition [20]: < 15% |
| NCc1ccc2c(c1)C1(CCN(C(=O)c3ccc(CCc4ccccc4)o3)CC1)CO2 | 47000 nM | 82 nM |  |  |
| NCc1cccc(C2CCN(C(=O)c3ccc(C#Cc4ccccc4F)o3)CC2)c1 |  |  | 31 nM |  |
| CS(=O)(=O)N1CC2(CCN(C(=O)c3ccc(C#Cc4ccccc4)o3)CC2)c2cc(CN)ccc21 | > 50000 nM | 1.8 nM | 7.1 nM |  |
| NCc1cccc(C2CCN(C(=O)c3ccc(C#Cc4ccccc4)o3)CC2)c1 |  |  | 8.7 nM |  |
| CC(=O)N1CC2(CCN(C(=O)c3ccc(C#Cc4ccccc4)o3)CC2)c2cc(CN)ccc21 | > 50000 nM | 15 nM |  |  |
| N/N=C(\N)c1ccc2c(c1)C1(CCN(C(=O)c3ccc(C#Cc4ccccc4)o3)CC1)CO2 | > 50000 nM | 59 nM |  |  |
| NCc1ccc2c(c1)C1(CCN(C(=O)c3ccc(C#Cc4ccccc4)o3)CC1)CO2 [listing 2 of 2 here] | 18000 nM |  |  | half-life [21]: > 1.67 h; IC50 (Cytochrome P450 2C19): > 20000 nM; remaining at 1 h [22]: 100%; Vd (Rattus norvegicus): 17 L/kg; half-life [23]: 27 h; IC50 [24]: 23000 nM; IC50 (Cytochrome P450 2D6): > 20000 nM; bioavailability [25]: 65%; Vd (Canis familiaris): 16 L/kg; IC50 (Cytochrome P450 2C9): > 20000 nM; half-life [26]: 7 h; IC50 (Cytochrome P450 1A2): > 20000 nM; Ki (Trypsin): 2500 nM; bioavailability [27]: 100%; Cmax [28]: 900 nM; remaining at 0.5 h (monoamine oxidase B): 95%; IC50 [29]: 72000 nM; Cmax [30]: 1100 nM; IC50 (Cytochrome P450 3A4): > 20000 nM |
| NCc1ccc2c(c1)C1(CCN(C(=O)c3ccc(C#Cc4ccc(O)cc4)o3)CC1)CO2 | 23000 nM | 3200 nM |  |  |
| NCc1ccc2c(c1)C1(CCN(C(=O)c3ccc(Sc4ccccc4)o3)CC1)CO2 | 9100 nM | 90 nM |  |  |

— ChEMBL document CHEMBL1143198, “Potent, nonpeptide inhibitors of human mast cell tryptase. Synthesis and biological evaluation of novel spirocyclic piperidine amide derivatives” (Bioorg Med Chem Lett, 2008)
